Measurements as given in ChEMBL document CHEMBL5058577, “EUbOPEN Chemogenomics Library 2 (Multiplex)” (2022).

System: U2OS
Experiment: Multiplex assay against U2OS
Type: toxicity, cell-based
Conditions: human
Procedure, shortened: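 Live cells carried four stains from seeding: Hoechst33342, BioTracker Green Microtubule Cytoskeleton Dye, MitoTracker Red and Annexin V Alexa Fluor 680. They were imaged on a CQ1 microscope at 37°C and 5% CO2 after compound addition. Using CellPathfinder machine-learning gating, cells were split into Hoechst high-intensity objects or normal cells, normal cells into healthy, pyknosed or fragmented nuclei, and pyknosed cells into mitotic or apoptotic; tubulin, mitochondrial-mass and membrane-permeability phenotypes are per cents of healthy-nucleus cells.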

[1] = 12 h, 1 µM, compound concentration 1 uM, replicate 1
[2] = 12 h, 1 µM, compound concentration 1 uM, replicate 2
[3] = 12 h, 10 µM, compound concentration 10 uM, replicate 1
[4] = 12 h, 10 µM, compound concentration 10 uM, replicate 2
[5] = 24 h, 1 µM, compound concentration 1 uM, replicate 1
[6] = 24 h, 1 µM, compound concentration 1 uM, replicate 2
[7] = 24 h, 10 µM, compound concentration 10 uM, replicate 1
[8] = 24 h, 10 µM, compound concentration 10 uM, replicate 2
[9] = 48 h, 1 µM, compound concentration 1 uM, replicate 1
[10] = 48 h, 1 µM, compound concentration 1 uM, replicate 2
[11] = 48 h, 10 µM, compound concentration 10 uM, replicate 1
[12] = 48 h, 10 µM, compound concentration 10 uM, replicate 2

## C[C@H](NC(=O)CNC(=O)c1cccc(Cl)c1)c1ccccc1
[1]
  Population Apoptotic (%): 78%
  Population Fragmented Nuclei (%): 26%
  Population Healthy Nuclei (%): 61%
  Population Hoechst High Intensity Objects (%): 3%
  Population Membrane Permeable-Phenotype (%): 6%
  Population Mitochondria Different-Phenotype (%): 4%
  Population Mitotic Cells (%): 21%
  Population Normal (%): 96%
  Population Pyknosed Nuclei (%): 12%
  Population Tubulin-Different-Phenotype (%): 2%
  Total Cell Count: 242
[2]
  Population Apoptotic (%): 71%
  Population Fragmented Nuclei (%): 20%
  Population Healthy Nuclei (%): 68%
  Population Membrane Permeable-Phenotype (%): 8%
  Population Mitochondria Different-Phenotype (%): 2%
  Population Mitotic Cells (%): 28%
  Population Pyknosed Nuclei (%): 11%
  Total Cell Count: 124
[3]
  Population Apoptotic (%): 68%
  Population Fragmented Nuclei (%): 24%
  Population Healthy Nuclei (%): 63%
  Population Hoechst High Intensity Objects (%): 2%
  Population Membrane Permeable-Phenotype (%): 9%
  Population Mitochondria Different-Phenotype (%): 3%
  Population Mitotic Cells (%): 31%
  Population Normal (%): 97%
  Population Pyknosed Nuclei (%): 11%
  Population Tubulin-Different-Phenotype (%): 4%
  Total Cell Count: 198
[4]
  Population Apoptotic (%): 66%
  Population Fragmented Nuclei (%): 13%
  Population Healthy Nuclei (%): 82%
  Population Hoechst High Intensity Objects (%): 0%
  Population Membrane Permeable-Phenotype (%): 2%
  Population Mitotic Cells (%): 33%
  Population Normal (%): 100%
  Population Pyknosed Nuclei (%): 4%
  Population Tubulin-Different-Phenotype (%): 2%
  Total Cell Count: 150
[5]
  Population Apoptotic (%): 79%
  Population Fragmented Nuclei (%): 19%
  Population Healthy Nuclei (%): 71%
  Population Hoechst High Intensity Objects (%): 2%
  Population Membrane Permeable-Phenotype (%): 7%
  Population Mitochondria Different-Phenotype (%): 2%
  Population Mitotic Cells (%): 20%
  Population Normal (%): 97%
  Population Pyknosed Nuclei (%): 8%
  Population Tubulin-Different-Phenotype (%): 2%
  Total Cell Count: 275
[6]
  Population Apoptotic (%): 88%
  Population Healthy Nuclei (%): 69%
  Population Membrane Permeable-Phenotype (%): 4%
  Population Mitochondria Different-Phenotype (%): 4%
  Population Mitotic Cells (%): 11%
  Population Pyknosed Nuclei (%): 10%
  Population Tubulin-Different-Phenotype (%): 0%
  Total Cell Count: 168
[7]
  Population Apoptotic (%): 90%
  Population Fragmented Nuclei (%): 24%
  Population Healthy Nuclei (%): 61%
  Population Hoechst High Intensity Objects (%): 1%
  Population Membrane Permeable-Phenotype (%): 6%
  Population Mitochondria Different-Phenotype (%): 4%
  Population Mitotic Cells (%): 9%
  Population Normal (%): 98%
  Population Pyknosed Nuclei (%): 13%
  Population Tubulin-Different-Phenotype (%): 2%
  Total Cell Count: 239
[8]
  Population Apoptotic (%): 71%
  Population Fragmented Nuclei (%): 12%
  Population Healthy Nuclei (%): 83%
  Population Membrane Permeable-Phenotype (%): 4%
  Population Mitochondria Different-Phenotype (%): 2%
  Population Mitotic Cells (%): 28%
  Population Pyknosed Nuclei (%): 3%
  Population Tubulin-Different-Phenotype (%): 3%
  Total Cell Count: 189
[9]
  Population Apoptotic (%): 74%
  Population Fragmented Nuclei (%): 18%
  Population Healthy Nuclei (%): 71%
  Population Hoechst High Intensity Objects (%): 3%
  Population Membrane Permeable-Phenotype (%): 6%
  Population Mitochondria Different-Phenotype (%): 3%
  Population Mitotic Cells (%): 25%
  Population Normal (%): 96%
  Population Pyknosed Nuclei (%): 10%
  Population Tubulin-Different-Phenotype (%): 1%
  Total Cell Count: 401
[10]
  Population Apoptotic (%): 100%
  Population Fragmented Nuclei (%): 17%
  Population Healthy Nuclei (%): 70%
  Population Hoechst High Intensity Objects (%): 2%
  Population Membrane Permeable-Phenotype (%): 4%
  Population Mitotic Cells (%): 0%
  Population Normal (%): 97%
  Population Pyknosed Nuclei (%): 11%
  Population Tubulin-Different-Phenotype (%): 2%
  Total Cell Count: 205
[11]
  Population Apoptotic (%): 81%
  Population Fragmented Nuclei (%): 19%
  Population Healthy Nuclei (%): 73%
  Population Hoechst High Intensity Objects (%): 2%
  Population Membrane Permeable-Phenotype (%): 6%
  Population Mitochondria Different-Phenotype (%): 2%
  Population Mitotic Cells (%): 18%
  Population Normal (%): 97%
  Population Pyknosed Nuclei (%): 7%
  Population Tubulin-Different-Phenotype (%): 4%
  Total Cell Count: 311
[12]
  Population Apoptotic (%): 100%
  Population Fragmented Nuclei (%): 12%
  Population Healthy Nuclei (%): 80%
  Population Hoechst High Intensity Objects (%): 1%
  Population Membrane Permeable-Phenotype (%): 4%
  Population Mitochondria Different-Phenotype (%): 1%
  Population Mitotic Cells (%): 0%
  Population Normal (%): 98%
  Population Tubulin-Different-Phenotype (%): 1%
  Total Cell Count: 279
